Each block holds one molecule with its values, some of them ahead of it. The source made the active and inactive calls.
Tests used:
[1] = Tmax in male Sprague-Dawley CD rat at 5 mg/kg, po; assay type: ADME, organism-based; parameters: dose 5 mg/kg, route oral; settings: in vivo
Outline: (§1)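 Sprague-Dawley CD rats: 1 mg/kg iv bolus in 20% ethanol/saline (apparent pH 3.4) to 3 males and 3 females; 5 mg/kg po in 0.5% methylcellulose with 1% Tween-80 to 3 males. Jugular blood into EDTA, predose to 32 h. Free base quantified by LC/MS after solid-phase extraction (range 5-5000 nM); noncompartmental analysis; F relative to iv.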

[2] = Oral bioavailability in male Sprague-Dawley CD rat at 5 mg/kg relative to 1 mg/kg, iv dose; assay type: ADME, organism-based; settings: in vivo; outline: as §1
Rattus norvegicus [3] = experiment: Ex vivo receptor occupancy of CRF1 receptor in Sprague-Dawley rat brain at 0.3 mg/kg, po by [125I]sauvagine binding and autoradiography relative to control; assay type: functional
Outline: (§2)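 Sprague-Dawley rats dosed po at 0.3, 1, 3, 10, 30 mg/kg in the defensive-withdrawal vehicle and protocol; brains removed, sectioned, frozen at -80 °C, then ex vivo binding gave occupancy relative to vehicle-treated rats; mean ± SEM.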

Rattus norvegicus [4] = experiment: Hepatic blood flow in iv dosed male Sprague-Dawley CD rat; assay type: ADME, organism-based, Liver; settings: in vivo
Rattus norvegicus [5] = experiment: Ex vivo receptor occupancy of CRF1 receptor in po dosed Sprague-Dawley rat brain by [125I]sauvagine binding and autoradiography relative to control; assay type: functional; settings: read-out: MED; outline: as §2
Rattus norvegicus [6] = experiment: Ex vivo receptor occupancy of CRF1 receptor in Sprague-Dawley rat brain at 10 mg/kg, po by [125I]sauvagine binding and autoradiography relative to control; assay type: functional; outline: as §2
[7] = Volume of distribution at steady state in female Sprague-Dawley CD rat at 1 mg/kg, iv; assay type: ADME, organism-based; parameters: dose 1 mg/kg, route intravenous; settings: in vivo, read-out: Vdss
Outline: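 Female Sprague-Dawley CD rats (n = 3) given a single 1 mg/kg iv bolus (free base) in 20% ethanol/physiological saline (apparent pH 3.4). Jugular vein blood taken into EDTA from predose to 32 h. Plasma assayed by solid-phase extraction and LC/MS with an internal standard (range 5–5000 nM). Noncompartmental analysis; mean ± SD.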

[8] = Elimination half life in female Sprague-Dawley CD rat at 1 mg/kg, iv; assay type: ADME, organism-based; parameters: dose 1 mg/kg, route intravenous; settings: in vivo, read-out: beta t1/2 (converted); outline: as §1
Rattus norvegicus [9] = experiment: Hepatic blood flow in iv dosed female Sprague-Dawley CD rat; assay type: ADME, organism-based, Liver; settings: in vivo
[10] = Clearance in male Sprague-Dawley CD rat at 1 mg/kg, iv; assay type: ADME, organism-based; parameters: dose 1 mg/kg, route intravenous; settings: in vivo; outline: as §1
Rattus norvegicus [11] = experiment: Anxiolytic-like activity in Sprague-Dawley rat assessed as increase in time spent in open arms at 30 mg/kg, po measured after 1 hr by elevated plus maze test; assay type: functional, organism-based; parameters: dose 30 mg/kg
Outline: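 Group-housed male Sprague-Dawley rats (180-300 g) dosed po in 0.25% Methocel 1 h before elevated plus maze; arm entry defined as all four paws in arm; percent time in open arms scored; test doses 1.0, 3.0, 10, 30 mg/kg; positive control at 18 mg/kg; n = 13-15/dose; mean ± SEM, ANOVA then Fisher's LSD.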

Rattus norvegicus [12] = experiment: Toxicity in Sprague-Dawley rat assessed as time spent on rotarod at 30 mg/kg, po after 1 hr by rotarod test; assay type: organism-based; parameters: dose 30 mg/kg, route oral; settings: in vivo
Outline: (§3)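 Male Sprague-Dawley rats received a single oral gavage dose of 30 mg/kg (free base weight) in 0.5% methocel–Tween-80 (99:1) or vehicle alone. Behaviour was assessed 1 h postdose, as time on the rotorod in seconds for the rotorod test and total distance travelled in cm for open-field locomotor activity. Values are mean ± SEM, n = 8 per group.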

[13] = Elimination half life in male Sprague-Dawley CD rat at 1 mg/kg, iv; assay type: ADME, organism-based; parameters: dose 1 mg/kg, route intravenous; settings: in vivo, read-out: beta t1/2 (converted); outline: as §1
Rattus norvegicus [14] = experiment: Anxiolytic-like activity in Sprague-Dawley rat assessed as decrease in latency to exit dark chamber at 30 mg/kg, po measured after 1 hr by defensive withdrawal test relative to control; assay type: functional; parameters: scale not given: the % may be the effect or the level left
Outline: (§4)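 Male Sprague-Dawley rats (180-300 g), individually housed; open field with cylindrical dark chamber; oral dosing in 0.25% Methocel 1 h before a 15 min session scored blind via video; latency to place all four paws in open field recorded, maximum 900 s; test doses 1.0, 3.0, 10, 30 mg/kg; positive control at 10 mg/kg; n = 12/dose; Kruskal-Wallis then Mann-Whitney U.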

Rattus norvegicus [15] = experiment: Toxicity in Sprague-Dawley rat assessed as total distance traveled at 30 mg/kg, po after 1 hr by open-field locomotor activity test; assay type: organism-based; parameters: dose 30 mg/kg, route oral; settings: in vivo; outline: as §3
[16] = Clearance in female Sprague-Dawley CD rat at 1 mg/kg, iv; assay type: ADME, organism-based; parameters: dose 1 mg/kg, route intravenous; settings: in vivo; outline: as §1
Rattus norvegicus [17] = experiment: Anxiolytic-like activity in Sprague-Dawley rat assessed as decrease in latency to exit dark chamber at 10 mg/kg, po measured after 1 hr by defensive withdrawal test relative to control; assay type: functional; parameters: scale not given: the % may be the effect or the level left; outline: as §4
Rattus norvegicus [18] = experiment: Ex vivo receptor occupancy of CRF1 receptor in Sprague-Dawley rat brain at 1 mg/kg, po by [125I]sauvagine binding and autoradiography relative to control; assay type: functional; outline: as §2
Rattus norvegicus [19] = experiment: Anxiolytic-like activity in Sprague-Dawley rat assessed as decrease in latency to exit dark chamber at 3 mg/kg, po measured after 1 hr by defensive withdrawal test relative to control; assay type: functional; parameters: scale not given: the % may be the effect or the level left; outline: as §4
Rattus norvegicus [20] = experiment: Ex vivo receptor occupancy of CRF1 receptor in Sprague-Dawley rat brain at 30 mg/kg, po by [125I]sauvagine binding and autoradiography relative to control; assay type: functional; outline: as §2
[21] = Oral bioavailability in Beagle dog at 20 mg/kg; assay type: ADME, organism-based, Canis lupus familiaris; settings: in vivo
[22] = Cmax in Beagle dog at 20 mg/kg, po; assay type: ADME, organism-based, Canis lupus familiaris; parameters: dose 20 mg/kg, route oral; settings: in vivo
[23] = Tmax in Beagle dog at 20 mg/kg, po; assay type: ADME, organism-based, Canis lupus familiaris; parameters: dose 20 mg/kg, route oral; settings: in vivo
[24] = Volume of distribution at steady state in Beagle dog at 1 mg/kg, iv; assay type: ADME, organism-based, Canis lupus familiaris; parameters: dose 1 mg/kg, route intravenous; settings: in vivo, read-out: Vdss
Outline: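 Male beagle dogs (8.0-11.0 kg) dosed intravenously. Plasma sampled at 0.25, 0.5, 1, 2, 4, 6, 8, 12 and 24 h after dosing. Liquid–liquid extraction in hexane/ether, then LC/MS/MS assay (quantitation limit 1 ng/mL). Concentrations expressed as free base. Parameters obtained by noncompartmental analysis as for rat. Mean ± SD.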

[25] = Elimination half life in Beagle dog at 1 mg/kg, iv; assay type: ADME, organism-based, Canis lupus familiaris; parameters: dose 1 mg/kg, route intravenous; settings: in vivo, read-out: beta t1/2 (converted)
Outline: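 Male beagle dogs (8.0-11.0 kg) dosed iv or po (5 mg/kg oral suspension in 0.5% methylcellulose with 1% Tween-80); plasma sampled 0.25-24 h; liquid-liquid extraction with hexane/ether, LC/MS/MS, quantitation limit 1 ng/mL (2.42 nM); noncompartmental parameters as free base.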

Tmax [1]: 0.5 h | bioavailability [2]: 51% | QH (Rattus norvegicus [4]): 55 mL/min/kg | Vd [7]: 12.2 L/kg | half-life [8]: 11.9 h | QH (Rattus norvegicus [9]): 55 mL/min/kg | clearance [10]: 20 mL/min/kg | half-life [13]: 9.7 h | clearance [16]: 14.5 mL/min/kg
Compound: COCCN(CCOC)c1nc(C)nc2c(-c3ccc(OC)cc3C)c(C)nn12
Activity (Rattus norvegicus [3]): 12% | minimal effective dose (Rattus norvegicus [5]): 3 mg/kg | Activity (Rattus norvegicus [6]): 60% | Activity (Rattus norvegicus [11]): Active | Time (Rattus norvegicus [12]): 158 s | Activity (Rattus norvegicus [14]): 59% | Activity (Rattus norvegicus [15]): 4986 cm | Activity (Rattus norvegicus [17]): 73% | Activity (Rattus norvegicus [18]): 17% | Activity (Rattus norvegicus [19]): 62% | Activity (Rattus norvegicus [20]): 82%

bioavailability [21]: 4.7% | Cmax [22]: 1940 nM | Tmax [23]: 4 h | Vd [24]: 14.8 L/kg | half-life [25]: 33.3 h
Compound: CC[C@@H](C)Nc1nc(C)nc2c(-c3c(C)cc(OC)cc3OC)c(C)nn12
